Consider seven molecules from ChEMBL document CHEMBL3120097, “HCV NS5A replication complex inhibitors. Part 4. Optimization for genotype 1a replicon inhibitory activity” (J Med Chem, 2014).

As a reminder, the EC50 is the concentration that produces a half-maximal response. As a reminder, the CC50 is the concentration giving 50% cytotoxicity. Lower therefore signals harm at low concentration.

The subject of data set [1] is Bovine viral diarrhea virus 1. Description: Antiviral activity against BVDV infected in bovine MDBK cells after 72 hrs by luciferase reporter gene assay. The following applies: Bovine viral diarrhea virus isolates and strains. The format is functional, organism-based. (In general: Reporter assays use an easily measured gene product as a stand-in for the process of interest.)

For data set [2], the system named is Hepatitis C virus. The data set is described as follows: Antiviral activity against HCV genotype 2a JFH. It counts as functional, organism-based, Hepacivirus hominis. The note with it: subtype 2a JFH.
Data set [3] deals with Hepatitis C virus. The data set is described as follows: Antiviral activity against HCV genotype 4a. It counts as functional, organism-based, Hepacivirus hominis.
Data set [4] can be described thus: Cytotoxicity against bovine MDBK cells after 3 days by CellTitre-Blue assay. The format is cell-based, Bos taurus. The following applies: cattle.
Data set [5] has as its system Hepatitis C virus. Description: Antiviral activity against HCV genotype 1a H77c infected in human HuH7 cells after 3 days by luciferase reporter gene assay. The format is functional, organism-based, Hepacivirus hominis. The following applies: Huh-7, 72 h. The gist of the method:
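Titrated compounds in 384-well plates seeded with replicon cells, 2.4 × 10³/well in DMEM with 4% FCS, final DMSO 0.5% v/v; 3 days at 37 °C. Renilla luciferase read with EnduRen substrate at […] final after ≥1 h at 37 °C; EC₅₀ from four-parameter logistic fit.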

Data set [6] relates to Hepatitis C virus. Description: Antiviral activity against HCV genotype 1b infected in human HuH7 cells after 72 hrs by FRET assay. It counts as functional, organism-based, Hepacivirus hominis. The note with it: Huh-7, 72 h. The gist of the method: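 Replicon cells seeded 10K/well, attached overnight; compounds added with 0.5% v/v DMSO vehicle controls, typically 72 h. Alamar blue read first, then cells PBS-rinsed and lysed with reagent holding 150 mM NaCl and 20 μM final EDANS/DABCYL NS3 protease peptide; kinetic fluorescence 340/490 nm. EC₅₀ = concentration halving background-subtracted FRET signal versus DMSO wells.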

Data set [7] in a line: Cytotoxicity against human Huh7.5 cells. It counts as cell-based, Huh-7.
Data set [8] has as its system Hepatitis C virus. Description: Antiviral activity against HCV genotype 1a H77c infected in human HuH7 cells after 5 days by ELISA. The format is functional, organism-based, Hepacivirus hominis. The following applies: Huh-7, 120 h. The gist of the method: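 Genotype 1a (H77c) replicon cells, 1.5 × 10⁴/well in DMEM + 10% FBS, attached overnight at 37 °C; serially diluted compounds (in FBS-free DMEM) added, 5 days at 37 °C. Cells dried overnight at 37 °C to fix, Triton-permeabilized, casein-blocked; NS5A antiserum then HRP secondary, chemiluminescent read. Inhibition relative to untreated wells; background set with 500 nM NS3 inhibitor.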

In data set [9] the test system is Hepatitis C virus. Description: Antiviral activity against HCV genotype 1a H77c infected in human HuH7 cells after 72 hrs. The note with it: Huh-7, 72 h.

As to `O=C(Nc1ccc(/C=C/c2ccc(NC(=O)[C@@H]3CCCN3C(=O)Cc3ccccc3)cc2)cc1)[C@@H]1CCCN1C(=O)Cc1ccccc1`, the EC50 in [1] is over 5 µM; with Hepatitis C virus [2], 79 nM; in the data set with Hepatitis C virus [3] it was 157 nM. The CC50 at 72 h in [4] is over 30 µM.

With `O=C(Nc1ccc(/C=C/c2ccc(NC(=O)[C@@H]3CCCN3C(=O)c3ccccc3)cc2)cc1)[C@@H]1CCCN1C(=O)c1ccccc1`, the EC50 in the data set with Hepatitis C virus [5] is 6300 nM; in data set [1], over 5 µM; with Hepatitis C virus [6] it was 100 nM. Besides, the CC50 at 72 h in data set [4] is over 10 µM.

Take `O=C(Nc1ccc(-c2cc(-c3ccc(NC(=O)[C@@H]4CCCN4C(=O)Cc4ccccc4)cc3)[nH]n2)cc1)[C@@H]1CCCN1C(=O)Cc1ccccc1`: the EC50 in the data set with Hepatitis C virus [5] was 1370 nM; in [1], over 10 µM; with Hepatitis C virus [6], 4.8 nM. Further, in data set [4], the CC50 at 72 h is over 10 µM.

Take `COc1cccc2c(C(=O)N3CCC[C@H]3C(=O)Nc3ccc(/C=C/c4ccc(NC(=O)[C@@H]5CCCN5C(=O)c5nc(Cl)cc6c(OC)cccc56)cc4)cc3)nc(Cl)cc12`: the EC50 is over 10 µM in data set [1]; 2.2 nM with Hepatitis C virus [2]; over 1000 nM with Hepatitis C virus [3]; 7 nM in the data set with Hepatitis C virus [6]; 37 nM in the data set with Hepatitis C virus [8]. In addition, the CC50 in [7] is over 10 µM. This molecule also registered a CC50 at 72 h in data set [4] of over 10 µM.

In the case of `COc1cccc2c(C(=O)N3CCC[C@H]3C(=O)Nc3ccc(C#Cc4ccc(NC(=O)[C@@H]5CCCN5C(=O)c5nc(Cl)cc6c(OC)cccc56)cc4)cc3)nc(Cl)cc12`, the EC50 with Hepatitis C virus [5] is 18 nM; in data set [1], over 10 µM; with Hepatitis C virus [6], 23 nM. In addition, in data set [4], the CC50 at 72 h is over 10 µM.

Regarding `COc1cccc2c(C(=O)N3CCC[C@H]3C(=O)Nc3ccc(-c4cc(-c5ccc(NC(=O)[C@@H]6CCCN6C(=O)c6nc(Cl)cc7c(OC)cccc67)cc5)[nH]n4)cc3)nc(Cl)cc12`, the 50% effective concentration (EC50) with Hepatitis C virus [5] was 120 nM; in [1], over 10 µM; in the data set on Hepatitis C virus [6], 11 nM. The same molecule gave a CC50 at 72 h in data set [4] of over 10 µM.

For `O=C(Nc1ccc(/C=C/c2ccc(NC(=O)[C@@H]3CCCN3C(=O)c3cc4ccccc4cn3)cc2)cc1)[C@@H]1CCCN1C(=O)c1cc2ccccc2cn1`, the half-maximal effective concentration (EC50) in [1] is over 5 µM; in the data set with Hepatitis C virus [6], 280 nM; with Hepatitis C virus [9] it was 3.1 µM. In [4], this molecule showed a CC50 at 72 h of over 10 µM.
